Values after ≈ are worked out from the molar mass of the structure shown.
What was measured:
[1] = biological target: T1, Dual specificity tyrosine-phosphorylation-regulated kinase 1A (Homo sapiens, UniProt Q13627); assay: Displacement of Kinase tracer 236 from biotinylated DYRK1A (unknown origin) expressed in Escherichia coli BL21 (DE3) incubated for 1.5 hrs by TR-FRET assay
[2] = biological target: T1, Dual specificity tyrosine-phosphorylation-regulated kinase 1A; assay: Binding affinity to biotinylated DYRK1A (unknown origin) expressed in Escherichia coli BL21 (DE3) assessed as dissociation constant measured up to 5 min by SPR method
[3] = Metabolic stability in human liver microsomes; assay type: ADME, Microsome; conditions: read-out: Stabilty
[4] = Metabolic stability in rat liver microsomes; assay type: ADME, Microsome; conditions: read-out: Stabilty
[5] = Thermodynamic solubility of the compound at pH 6.8; assay type: physicochemical; conditions: buffer, read-out: Therm_solubility
In short: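 Thermodynamic solubility measured at pH 6.8 in a single experiment, reported in […].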

[6] = biological target: Dual specificity tyrosine-phosphorylation-regulated kinase 1B (Homo sapiens) (UniProt Q9Y463); assay: Inhibition of wild-type human full length DYRK1B (M1 to S629 residues) expressed in bacterial expression system assessed as remaining activity at 1 uM by Kinomescan method relative to control
In short: (§1)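 KINOMEscan competition binding panel run with inhibitor at 1 μM; read-out is remaining kinase activity (percent of control).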

[7] = biological target: T2, Dual specificity tyrosine-phosphorylation-regulated kinase 2 (Homo sapiens) (UniProt Q92630); assay: Inhibition of wild-type human full length DYRK2 (M1 to S528 residues) expressed in mammalian expression system assessed as remaining activity at 1 uM by Kinomescan method relative to control; in short: as §1
T2 sequence (whole entry): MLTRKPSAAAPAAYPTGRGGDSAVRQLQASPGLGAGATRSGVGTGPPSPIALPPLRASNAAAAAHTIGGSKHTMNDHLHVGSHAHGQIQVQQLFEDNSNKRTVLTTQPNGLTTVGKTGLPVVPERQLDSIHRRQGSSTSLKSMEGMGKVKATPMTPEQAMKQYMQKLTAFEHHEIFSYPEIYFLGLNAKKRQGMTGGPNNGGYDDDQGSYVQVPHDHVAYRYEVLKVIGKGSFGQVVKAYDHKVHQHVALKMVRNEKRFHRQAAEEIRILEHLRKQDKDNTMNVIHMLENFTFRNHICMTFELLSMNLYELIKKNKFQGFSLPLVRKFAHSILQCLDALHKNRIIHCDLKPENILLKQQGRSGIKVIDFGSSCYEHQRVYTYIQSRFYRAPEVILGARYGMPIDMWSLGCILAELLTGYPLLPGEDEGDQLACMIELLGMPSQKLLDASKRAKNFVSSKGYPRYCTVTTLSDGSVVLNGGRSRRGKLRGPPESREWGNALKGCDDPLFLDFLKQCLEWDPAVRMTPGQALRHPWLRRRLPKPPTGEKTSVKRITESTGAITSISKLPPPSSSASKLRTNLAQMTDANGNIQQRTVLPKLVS

[8] = biological target: Dual specificity protein kinase CLK1 (Homo sapiens, UniProt P49759); assay: Inhibition of wild-type human full length CLK1 (M1 to I484 residues) expressed in bacterial expression system assessed as remaining activity at 1 uM by Kinomescan method relative to control; in short: as §1
[9] = biological target: Dual specificity protein kinase CLK2 (Homo sapiens) (UniProt P49760); assay: Inhibition of wild-type human partial length CLK2 (D144 to R498 residues) expressed in bacterial expression system assessed as remaining activity at 1 uM by Kinomescan method relative to control; in short: as §1
[10] = biological target: Dual specificity protein kinase CLK3 (Homo sapiens) (UniProt P49761); assay: Inhibition of wild-type human full length CLK3 (M1 to R490 residues) expressed in bacterial expression system assessed as remaining activity at 1 uM by Kinomescan method relative to control; in short: as §1
[11] = biological target: Cyclin-dependent kinase 2 (Homo sapiens) (UniProt P24941); assay: Inhibition of wild-type human full length CDK2 (M1 to L298 residues) expressed in bacterial expression system assessed as remaining activity at 1 uM by Kinomescan method relative to control; in short: as §1
[12] = biological target: Glycogen synthase kinase-3 beta (Homo sapiens) (UniProt P49841); assay: Inhibition of wild-type human full length GSK3B (M1 to T433 residues) expressed in mammalian expression system assessed as remaining activity at 1 uM by Kinomescan method relative to control; in short: as §1
[13] = biological target: T1, Dual specificity tyrosine-phosphorylation-regulated kinase 1A; assay: Inhibition of human DYRK1A-mediated tau phosphorylation expressed in HEK293 cells incubated for 2 hrs by ELISA; assay type: cell-based

Chain of Dual specificity protein kinase CLK3 (Homo sapiens) (P49761 whole entry, looked up, the tested form may be a part): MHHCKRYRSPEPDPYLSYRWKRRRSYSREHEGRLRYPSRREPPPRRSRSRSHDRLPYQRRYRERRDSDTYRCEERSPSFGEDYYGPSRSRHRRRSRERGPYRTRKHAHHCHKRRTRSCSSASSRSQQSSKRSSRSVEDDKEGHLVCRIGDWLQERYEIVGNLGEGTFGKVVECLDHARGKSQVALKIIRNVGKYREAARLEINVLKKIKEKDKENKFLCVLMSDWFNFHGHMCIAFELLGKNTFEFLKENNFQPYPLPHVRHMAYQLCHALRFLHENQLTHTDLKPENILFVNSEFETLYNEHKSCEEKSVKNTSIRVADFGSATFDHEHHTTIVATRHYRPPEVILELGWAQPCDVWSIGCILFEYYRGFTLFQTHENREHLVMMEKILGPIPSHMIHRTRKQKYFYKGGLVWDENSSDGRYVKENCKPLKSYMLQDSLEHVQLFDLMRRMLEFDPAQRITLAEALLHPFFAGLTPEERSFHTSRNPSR
Chain of Dual specificity tyrosine-phosphorylation-regulated kinase 1B (Homo sapiens) (Q9Y463 whole entry, looked up, the tested form may be a part): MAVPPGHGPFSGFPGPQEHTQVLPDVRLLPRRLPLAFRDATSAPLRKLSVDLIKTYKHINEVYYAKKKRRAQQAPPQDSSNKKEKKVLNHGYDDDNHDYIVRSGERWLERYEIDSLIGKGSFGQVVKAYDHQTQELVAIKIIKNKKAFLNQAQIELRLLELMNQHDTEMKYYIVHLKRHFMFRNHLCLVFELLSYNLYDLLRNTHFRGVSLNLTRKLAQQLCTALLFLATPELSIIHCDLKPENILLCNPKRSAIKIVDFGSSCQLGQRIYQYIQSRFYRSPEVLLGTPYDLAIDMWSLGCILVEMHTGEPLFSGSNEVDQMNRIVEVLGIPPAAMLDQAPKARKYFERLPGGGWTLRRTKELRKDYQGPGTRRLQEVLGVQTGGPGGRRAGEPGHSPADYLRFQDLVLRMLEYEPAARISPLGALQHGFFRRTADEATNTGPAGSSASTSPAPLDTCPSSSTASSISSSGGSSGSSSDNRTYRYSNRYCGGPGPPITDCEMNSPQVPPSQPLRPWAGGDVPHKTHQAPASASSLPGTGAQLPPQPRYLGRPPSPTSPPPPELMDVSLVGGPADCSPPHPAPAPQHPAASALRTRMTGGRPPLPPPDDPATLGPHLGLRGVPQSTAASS
Chain of Dual specificity protein kinase CLK2 (Homo sapiens) (P49760 whole entry, looked up, the tested form may be a part): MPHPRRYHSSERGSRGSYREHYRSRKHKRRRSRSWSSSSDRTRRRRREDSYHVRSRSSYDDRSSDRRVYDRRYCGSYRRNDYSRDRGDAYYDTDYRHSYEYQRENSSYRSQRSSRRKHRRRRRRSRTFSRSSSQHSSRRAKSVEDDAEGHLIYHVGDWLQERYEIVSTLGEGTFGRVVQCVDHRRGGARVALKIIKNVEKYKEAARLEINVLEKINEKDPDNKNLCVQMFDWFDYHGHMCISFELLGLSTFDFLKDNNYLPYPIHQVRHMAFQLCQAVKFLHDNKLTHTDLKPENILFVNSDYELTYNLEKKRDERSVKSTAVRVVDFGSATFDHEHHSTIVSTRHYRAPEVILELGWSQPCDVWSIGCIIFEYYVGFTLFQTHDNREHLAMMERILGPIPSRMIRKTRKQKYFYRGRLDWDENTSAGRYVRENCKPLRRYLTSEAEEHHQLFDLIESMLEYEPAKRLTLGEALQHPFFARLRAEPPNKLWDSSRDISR
Chain of Glycogen synthase kinase-3 beta (Homo sapiens) (P49841 whole entry, looked up, the tested form may be a part): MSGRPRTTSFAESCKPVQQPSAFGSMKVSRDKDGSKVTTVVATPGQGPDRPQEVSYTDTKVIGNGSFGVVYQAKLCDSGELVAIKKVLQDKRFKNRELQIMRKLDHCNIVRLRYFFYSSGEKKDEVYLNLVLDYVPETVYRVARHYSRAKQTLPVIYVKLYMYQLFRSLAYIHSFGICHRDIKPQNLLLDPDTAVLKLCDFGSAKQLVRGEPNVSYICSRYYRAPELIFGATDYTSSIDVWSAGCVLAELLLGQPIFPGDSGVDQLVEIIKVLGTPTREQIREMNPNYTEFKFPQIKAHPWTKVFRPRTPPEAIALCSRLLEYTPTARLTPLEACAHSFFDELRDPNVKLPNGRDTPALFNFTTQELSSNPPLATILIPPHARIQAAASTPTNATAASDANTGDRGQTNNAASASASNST
Chain of Dual specificity protein kinase CLK1 (P49759 whole entry, looked up, the tested form may be a part): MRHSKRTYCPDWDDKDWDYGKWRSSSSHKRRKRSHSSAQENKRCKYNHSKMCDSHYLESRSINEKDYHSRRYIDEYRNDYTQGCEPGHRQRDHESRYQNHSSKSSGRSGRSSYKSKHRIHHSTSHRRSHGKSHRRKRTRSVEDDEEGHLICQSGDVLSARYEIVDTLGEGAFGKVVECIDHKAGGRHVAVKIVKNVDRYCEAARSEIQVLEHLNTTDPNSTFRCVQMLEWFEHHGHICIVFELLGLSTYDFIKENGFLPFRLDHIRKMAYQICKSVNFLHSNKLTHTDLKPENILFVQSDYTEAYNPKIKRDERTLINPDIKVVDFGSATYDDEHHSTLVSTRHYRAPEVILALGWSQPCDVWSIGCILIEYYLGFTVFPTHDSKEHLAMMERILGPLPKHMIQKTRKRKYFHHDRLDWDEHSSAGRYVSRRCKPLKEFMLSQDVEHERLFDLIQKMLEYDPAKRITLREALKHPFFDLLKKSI

SMILES | IC50 [1] [nM] | Kd [2] [nM] | microsomal CLint [3] [µL/min/mg] | microsomal CLint [4] [µL/min/mg] | solubility thermodynamic [5] [µg/mL] | Activity [6] [%] | Activity [7] [%] | Activity [8] [%] | Activity [9] [%] | Activity [10] [%] | Activity [11] [%] | Activity [12] [%] | IC50 [13] [nM]
c1cnn2ncc(-c3ccnc(N4CCC45COC5)n3)c2c1 | 79.4 | 64 | 126 | 119 | 60 (≈ 204 µM) | 8.3 | 11 | 33 | 13 | 54 | 100 | 75 | –
CN(c1nccc(-c2cnn3ncccc23)n1)C1CC1 | 115 | 90.4 | 71 | 434 | 60 (≈ 225 µM) | 43 | 100 | 79 | 95 | 96 | 100 | 91 | –
CN(C)c1ncc(F)c(-c2cnn3ncccc23)n1 | 57.5 | 12 | 697 | 983 | 30 (≈ 116 µM) | 71 | 55 | 53 | 54 | 84 | 100 | 93 | 250

— ChEMBL document CHEMBL4808225, “Discovery and Characterization of Selective and Ligand-Efficient DYRK Inhibitors” (J Med Chem, 2021)
